Calls of active or inactive are those of the source.
Assays:
[1] = Effect on action potential in Wistar rat DRG neuron assessed as resting potential at 0.03 mM after 12 to 48 hrs by patch-clamp recordings (reference value: -60 +/- 1.1 mV); type: functional
[2] = Effect on action potential in Wistar rat DRG neuron assessed as resting potential at 1 mM after 12 to 48 hrs by patch-clamp recordings (reference value: -60 +/- 1.1 mV); type: functional
[3] = Effect on action potential in Wistar rat DRG neuron assessed as maximum ascendant inclination at 1 mM after 12 to 48 hrs by patch-clamp recordings (reference value: 151.2 +/- 6.2 V/s); type: functional
Sciatic nerve [4] = test: Reduction in peak-to-peak amplitude of compound action potential in Wistar rat sciatic nerve after 180 mins by electrophysiology; type: functional, tissue-based; details: 3 h
Summary of the method: (§1)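 Evoked compound action potentials in Wistar rat sciatic nerve, recorded 40–50 mm from the stimulating electrodes and sampled at 20 kHz. The segment was bathed in Locke's solution carrying the drug (0.03–1 mM) after at least 30 min of stable amplitude. Exposure lasted 180 min, then 180 min washout. Peak-to-peak amplitude, n = 5 per concentration; IC50 from a logistic fit at 180 min.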

[5] = Effect on action potential in Wistar rat DRG neuron assessed as maximum ascendant inclination at 0.1 mM after 12 to 48 hrs by patch-clamp recordings (reference value: 151.2 +/- 6.2 V/s); type: functional
[6] = Effect on action potential in Wistar rat DRG neuron assessed as elevation in current threshold levels at 0.03 to 3 mM after 12 to 48 hrs by intracellular recordings relative to control
Sciatic nerve [7] = test: Reduction in peak-to-peak amplitude of compound action potential in Wistar rat sciatic nerve at 1 mM after 180 mins by electrophysiology; type: functional, tissue-based
Summary of the method: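 Sciatic nerve from Wistar rats (200–300 g, both sexes) held in a moist chamber, with a 15–20 mm segment immersed in Locke's solution that carried the drug (DMSO ≤0.2% v/v). One end was stimulated and evoked CAPs were recorded 40–50 mm away. Exposure lasted 180 min and began after at least 30 min of stable amplitude. Read-out was peak-to-peak amplitude, at 18–22 °C, n = 5, followed by 180 min washout.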

[8] = Effect on action potential in Wistar rat DRG neuron assessed as maximum descendant inclination at 0.1 mM by intracellular recording (reference value: -104.7 +/- 3.6 V/s)
[9] = […] of Wistar rat sciatice nerve fiber excitability assessed as increase in rheobase at 0.6 mM (reference value: 3.30 +/- 0.06 V); type: functional
[10] = Effect on action potential in Wistar rat DRG neuron assessed as input resistance at 1 mM after 12 to 48 hrs by patch-clamp recordings (reference value: 25.5 +/- 2.1 Momega); type: functional
[11] = Effect on action potential in Wistar rat DRG neuron assessed as amplitude reduction at 3 mM after 12 to 48 hrs by patch-clamp recordings (reference value: 79 +/- 1.3 mV); type: functional
[12] = Effect on action potential in Wistar rat DRG neuron assessed as maximum descendant inclination at 3 mM after 12 to 48 hrs by patch-clamp recordings (reference value: -104.7 +/- 3.6 V/s); type: functional
[13] = Effect on action potential in Wistar rat DRG neuron assessed as amplitude reduction at 1 mM after 12 to 48 hrs by patch-clamp recordings (reference value: 79 +/- 1.3 mV); type: functional
[14] = Effect on action potential in Wistar rat DRG neuron assessed as input resistance at 0.6 mM after 12 to 48 hrs by patch-clamp recordings (reference value: 25.5 +/- 2.1 Momega); type: functional
[15] = […] of Wistar rat sciatice nerve fiber excitability assessed as increase in chronaxy measured as time at 0.6 mM (reference value: 59.6 +/- 1.2 microsec); type: functional
[16] = Reduction in amplitude of compound action potential in frog sciatic nerve by electrophysiology; type: functional, tissue-based, Anura
[17] = Effect on action potential in Wistar rat DRG neuron assessed as resting potential at 0.3 mM after 12 to 48 hrs by patch-clamp recordings (reference value: -60 +/- 1.1 mV); type: functional
Rattus norvegicus [18] = species on record: Rattus norvegicus; test: Inhibition of voltage-gated sodium channel of […] rat dissociated DRG neuron assessed as inhibition of current induced of voltage-gated sodium current at holding potential by patch-clamp recordings; details: concentration not given here
[19] = Effect on action potential in Wistar rat DRG neuron assessed as amplitude reduction at 0.1 mM after 12 to 48 hrs by patch-clamp recordings (reference value: 79 +/- 1.3 mV); type: functional
[20] = Effect on action potential in Wistar rat DRG neuron assessed as input resistance at 0.1 mM after 12 to 48 hrs by patch-clamp recordings (reference value: 25.5 +/- 2.1 Momega); type: functional
[21] = Effect on action potential in Wistar rat DRG neuron assessed as amplitude reduction at 0.3 mM after 12 to 48 hrs by patch-clamp recordings (reference value: 79 +/- 1.3 mV); type: functional
[22] = Effect on action potential in Wistar rat DRG neuron assessed as duration at half maximal amplitute at 1 mM by intracellular recording (reference value: 1.6 +/- 0.1 ms)
[23] = Effect on action potential in Wistar rat DRG neuron assessed as duration at half maximal amplitute at 0.6 mM after 12 to 48 hrs by patch-clamp recordings (reference value: 1.6 +/- 0.1 ms); type: functional
[24] = Effect on action potential in Wistar rat DRG neuron assessed as maximum descendant inclination at 1 mM by intracellular recording (reference value: -104.7 +/- 3.6 V/s)
[25] = Effect on action potential in Wistar rat DRG neuron assessed as amplitude reduction at 0.6 mM after 12 to 48 hrs by patch-clamp recordings (reference value: 79 +/- 1.3 mV); type: functional
[26] = Effect on action potential in Wistar rat DRG neuron assessed as maximum ascendant inclination at 0.03 mM after 12 to 48 hrs by patch-clamp recordings (reference value: 151.2 +/- 6.2 V/s); type: functional
[27] = Inhibition of voltage-gated sodium channel of Wistar rat dissociated DRG neuron assessed as inhibition of current induced of voltage-gated sodium current at -100 mV holding potential with 5 sec intervals by patch-clamp recordings
Summary of the method: (§2)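 Wistar rat DRG neurons dissociated with 1 mg/mL collagenase I (75 min) and 2.5 mg/mL trypsin (15 min) at 37 °C, plated on poly-D-lysine and used 12–48 h later. Whole-cell voltage clamp used 100 ms steps to 0 mV from −100 mV every 5 s, at room temperature. External solution: 20 mM NaCl with TEA, Cs and Cd, pH 7.4. Internal solution: CsCl, pH 7.2. Drug 0.01–10 mM, n = 50 cells, logistic fit.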

[28] = Reduction in amplitude of compound action potential in bullfrog sciatic nerve at 0.5 mM after 15 mins by electrophysiology; type: functional, Rana catesbeiana; details: Aquarana catesbeiana, 0.25 h
[29] = Effect on action potential in Wistar rat DRG neuron assessed as maximum ascendant inclination at 0.3 mM after 12 to 48 hrs by patch-clamp recordings (reference value: 151.2 +/- 6.2 V/s); type: functional
Sciatic nerve [30] = test: Reduction in peak-to-peak amplitude of compound action potential in Wistar rat sciatic nerve at 0.3 mM after 180 mins by electrophysiology; type: functional, tissue-based; summary of the method: as §1
Sciatic nerve [31] = test: Inhibition of first component amplitude of compound action potential in Wistar rat Aalpha sciatic nerve after 180 mins by electrophysiology; type: functional, tissue-based; summary of the method: as §1
[32] = Effect on action potential in Wistar rat DRG neuron assessed as resting potential at 0.1 mM after 12 to 48 hrs by patch-clamp recordings (reference value: -60 +/- 1.1 mV); type: functional
Sciatic nerve [33] = test: Inhibition of second component amplitude of compound action potential in Wistar rat Abeta and Agamma sciatic nerve within 60 mins by electrophysiology; type: functional, tissue-based; summary of the method: as §1
[34] = Effect on action potential in Wistar rat DRG neuron assessed as input resistance at 3 mM after 12 to 48 hrs by patch-clamp recordings (reference value: 25.5 +/- 2.1 Momega); type: functional
[35] = Effect on action potential in Wistar rat DRG neuron assessed as duration at half maximal amplitute at 0.03 mM after 12 to 48 hrs by patch-clamp recordings (reference value: 1.6 +/- 0.1 ms); type: functional
[36] = Effect on action potential in Wistar rat DRG neuron assessed as amplitude reduction at 0.03 mM after 12 to 48 hrs by patch-clamp recordings (reference value: 79 +/- 1.3 mV); type: functional
[37] = Effect on action potential in Wistar rat DRG neuron assessed as duration at half maximal amplitute at 3 mM by intracellular recording (reference value: 1.6 +/- 0.1 ms)
[38] = Effect on action potential in Wistar rat DRG neuron assessed as input resistance at 0.03 mM after 12 to 48 hrs by patch-clamp recordings (reference value: 25.5 +/- 2.1 Momega); type: functional
Sciatic nerve [39] = test: Reduction in peak-to-peak amplitude of compound action potential in Wistar rat sciatic nerve at 1 mM after 180 mins and measured after 180 mins washout by electrophysiology; type: functional, tissue-based; summary of the method: as §1
[40] = Effect on action potential in Wistar rat DRG neuron assessed as maximum descendant inclination at 0.6 mM by intracellular recording (reference value: -104.7 +/- 3.6 V/s)
[41] = Effect on action potential in Wistar rat DRG neuron assessed as maximum ascendant inclination at 3 mM after 12 to 48 hrs by patch-clamp recordings (reference value: 151.2 +/- 6.2 V/s); type: functional
[42] = Effect on action potential in Wistar rat DRG neuron assessed as input resistance at 0.3 mM after 12 to 48 hrs by patch-clamp recordings (reference value: 25.5 +/- 2.1 Momega); type: functional
[43] = Effect on action potential in Wistar rat DRG neuron assessed as resting potential at 0.6 mM after 12 to 48 hrs by patch-clamp recordings (reference value: -60 +/- 1.1 mV); type: functional
[44] = Effect on action potential in Wistar rat DRG neuron assessed as maximum ascendant inclination at 0.6 mM after 12 to 48 hrs by patch-clamp recordings (reference value: 151.2 +/- 6.2 V/s); type: functional
[45] = Effect on action potential in Wistar rat DRG neuron assessed as duration at half maximal amplitute at 0.3 mM after 12 to 48 hrs by patch-clamp recordings (reference value: 1.6 +/- 0.1 ms); type: functional
[46] = Blockade of action potential in Wistar rat DRG neuron after 12 to 48 hrs by intracellular recordings
[47] = Effect on action potential in Wistar rat DRG neuron assessed as resting potential at 3 mM after 12 to 48 hrs by patch-clamp recordings (reference value: -60 +/- 1.1 mV); type: functional
[48] = Effect on action potential in Wistar rat DRG neuron assessed as maximum descendant inclination at 0.03 mM by intracellular recording (reference value: -104.7 +/- 3.6 V/s)
Rattus norvegicus [49] = species on record: Rattus norvegicus; test: Inhibition of voltage-gated sodium channel of Wistar rat dissociated DRG neuron assessed as inhibition of current induced of voltage-gated sodium current at -100 mV holding potential with 5 sec intervals at 3 mM after 120 secs by patch-clamp recordings; summary of the method: as §2
[50] = Effect on action potential in Wistar rat DRG neuron assessed as duration at half maximal amplitute at 0.1 mM after 12 to 48 hrs by patch-clamp recordings (reference value: 1.6 +/- 0.1 ms); type: functional
[51] = Effect on action potential in Wistar rat DRG neuron assessed as maximum descendant inclination at 0.3 mM by intracellular recording (reference value: -104.7 +/- 3.6 V/s)

Question: What does the source list for `Cc1ccc(C(C)C)cc1O` [CARVACROL]?
Answer: Activity [1]: -62.6 mV; Activity [2]: -60.2 mV; Activity [3]: 4.4 V/s; IC50 (Sciatic nerve [4]): 500 µM; Activity [5]: 94.8 V/s; Activity [6]: 62.4%; inhibition (Sciatic nerve [7]): Active; Activity [8]: -78.9 V/s; Activity [9]: 4.16 V; Activity [10]: 26.3 MΩ; Activity [11]: 0 mV; Activity [12]: 0 V/s; Activity [13]: 4.2 mV; Activity [14]: 23.3 MΩ; Time [15]: 75 microsec; IC50 [16]: 500 µM; Activity [17]: -59.7 mV; inhibition (Rattus norvegicus [18]): 70%; Activity [19]: 53.9 mV; Activity [20]: 26.7 MΩ; Activity [21]: 43.9 mV; Time [22]: 0.2 ms; Time [23]: 0.6 ms; Activity [24]: -4.5 V/s; Activity [25]: 32.1 mV; Activity [26]: 128.6 V/s; IC50 [27]: 370 µM; inhibition at 500 µM [28]: 50%; Activity [29]: 84.4 V/s; inhibition (Sciatic nerve [30]): inactive; inhibition (Sciatic nerve [31]): Active; Activity [32]: -60.2 mV; inhibition (Sciatic nerve [33]): Active; Activity [34]: 20.8 MΩ; Time [35]: 1.6 ms; Activity [36]: 77 mV; Time [37]: 0 ms; Activity [38]: 29.3 MΩ; inhibition (Sciatic nerve [39]): inactive; Activity [40]: -48 V/s; Activity [41]: 0 V/s; Activity [42]: 27.1 MΩ; Activity [43]: -60.2 mV; Activity [44]: 56.5 V/s; Time [45]: 0.9 ms; IC50 [46]: 360 µM; Activity [47]: -57.5 mV; Activity [48]: -102.2 V/s; inhibition (Rattus norvegicus [49]): Active; Time [50]: 1.5 ms; Activity [51]: -62.7 V/s

Question: For `CCN(CC)CC(=O)Nc1c(C)cccc1C` [LIDOCAINE], which IC50 [16] is on record?
Answer: The IC50 was 740 µM.

Question: And the inhibition at 500 µM [28]?
Answer: Its inhibition at 500 µM is 46%.

Reference: ChEMBL document CHEMBL2203149, “Carvacrol decreases neuronal excitability by inhibition of voltage-gated sodium channels” (J Nat Prod, 2012)
